Assays:
AnpF orthologs = test: amino acid-dependent ATP-PPi exchange, AnpF orthologs; type: biochemical; details: amino acid-dependent ATP-PPi exchange assay
Mur14 = test: T domain loading by SDS-PAGE with phosphor imaging, Mur14; type: biochemical, Streptomyces sp. NRRL 30471; details: 14C-labelled amino acid; Mur27 with Mur14
AnpF = test: covalent modification by phosphor imaging, AnpF; type: biochemical; details: 14C-labelled amino acid
Mur21 [1] = test: amino acid-dependent ATP-PPi exchange, Mur21; type: biochemical, Streptomyces sp. NRRL 30471; details: amino acid-dependent ATP-PPi exchange assay; MBP fusion
any NRPS = details: [14C]NaHCO3; Figure S10
SadA = details: cited from earlier work
Mur15 [2] = target: T1, Mur15 (Streptomyces sp. NRRL 30471, UniProt F2WUC7); test: Mur15 substrate scope; type: biochemical; details: for Mur15-catalyzed hydroxylation (substrate conversion): Fe2+, αKG and O2, LC-MS; for Mur15-catalyzed hydroxylation of free amino acid: LC-MS with authentic hydroxylated standards
Method in brief: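 Mur15 incubated with Fe2+, αKG and O2 plus either a muraymycin substrate purified from Streptomyces sp. NRRL 30475 or a synthetic deaminoribose analogue. Reactions analysed by HPLC against a control without enzyme. Product identity checked by co-injection with authentic hydroxylated standard.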

M. smegmatis = test: anti-M. smegmatis activity; type: cell-based; details: 8 compared with 3; Table S3
E. coli = test: anti-E. coli activity; type: cell-based; details: 8 compared with 3; E. coli strain not stated; Table S3
Mur15 [3] = target: T1, Mur15; test: Mur15 single-substrate kinetic analysis and turnover; type: biochemical; details: for Km / kcat: single-substrate kinetic analysis with saturating αKG, Michaelis-Menten
Method in brief: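 Mur15 reaction with Fe2+, αKG and O2 as cofactor and cosubstrates. The native muraymycin substrate, purified from Streptomyces sp. NRRL 30475, is varied for single-substrate kinetics.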

AnpI = AnpI substrate test; type: biochemical, Streptomyces lavendulae subsp. lavendulae strain NRRL B-2775; details: free (not T domain-bound) substrate
AnpE orthologs [4] = test: covalent modification by phosphor imaging, AnpE orthologs; type: biochemical; details: 14C-labelled amino acid
AnpE orthologs [5] = test: amino acid-dependent ATP-PPi exchange, AnpE orthologs; type: biochemical; details: amino acid-dependent ATP-PPi exchange assay
SlAnpD(AT) = test: amino acid-dependent ATP-PPi exchange, SlAnpD; type: biochemical, Streptomyces lavendulae subsp. lavendulae strain NRRL B-2775; details: amino acid-dependent ATP-PPi exchange assay; truncated, lacking the C domain
VioC = VioC hydroxylation; type: biochemical, Streptomyces sp. strain ATCC11861; details: free L-Arg; experimental control
Mur16 = details: cited from earlier work
Mur27 = test: amino acid-dependent ATP-PPi exchange, Mur27; type: biochemical, Streptomyces sp. NRRL 30471; details: amino acid-dependent ATP-PPi exchange assay; MBP fusion
Mur21 [6] = test: T domain loading by SDS-PAGE with phosphor imaging, Mur21; type: biochemical, Streptomyces sp. NRRL 30471; details: 14C-labelled amino acid, MBP fusion
Mur12 = test: T domain loading by SDS-PAGE with phosphor imaging, Mur12; type: biochemical, Streptomyces sp. NRRL 30471; details: 14C-labelled amino acid, CoA and Sfp
holo-SlAnpD(AT) = test: covalent modification by phosphor imaging, holo-SlAnpD; type: biochemical, Streptomyces lavendulae subsp. lavendulae strain NRRL B-2775; details: 14C-labelled amino acid; phosphor imaging of gels

In the case of `N[C@@H](Cc1c[nH]cn1)C(=O)O` [L-His], the “A domain activation by AnpF orthologs” value (AnpF orthologs) is reported as “slight preference”.
With L-[^14C]Val the “loading of Mur14” value (Mur14) was “not observed” and the “covalent modification of AnpF” value (AnpF) was “Covalent modification of AnpF was observed”.
With `CC(C)[C@H](O)[C@H](N)C(=O)O` [(2S,3S)-2, (2S,3S)-β-OH-Leu] the “A domain activation of amino acid by Mur21” value (Mur21 [1]) was “inactive”.
For `O=[14C]([O-])O.[Na+]` [[^14C]NaHCO3], the “radiolabelling of NRPS” value (any NRPS) was “inability to radiolabel any NRPS”.
In the case of `CC(=O)N[C@@H](CC(C)C)C(=O)O` [N-acetyl-L-Leu], the “conversion by SadA to hydroxylated product” value (SadA) is given as “hydroxylated product with (2S,3R)-stereochemical configuration”.
With `N[C@@H](Cc1ccccc1)C(=O)O` [L-Phe] the “A domain activation by AnpF orthologs” value (AnpF orthologs) was “slight preference”.
With `CC(C)C[C@H](NC(=O)[C@@H](NC(=O)N[C@H](C(=O)O)C(C)C)[C@@H]1CCN=C(N)N1)C(=O)NCCCN[C@H](C(=O)O)[C@H](O[C@@H]1O[C@H](CN)[C@@H](O)[C@H]1O)[C@H]1O[C@@H](n2ccc(=O)[nH]c2=O)[C@H](O)[C@@H]1O` [compound 4, muraymycin D2] the “Mur15-catalyzed hydroxylation (substrate conversion)” value (Mur15 [2]) was “mono-hydroxylated”.
In the case of `CO[C@H]1[C@H](O[C@H]([C@H]2O[C@@H](n3ccc(=O)[nH]c3=O)[C@H](O)[C@@H]2O)[C@H](NCCCNC(=O)[C@@H](NC(=O)[C@@H](NC(=O)N[C@H](C(=O)O)C(C)C)[C@@H]2CCN=C(N)N2)[C@@H](O)C(C)C)C(=O)O)O[C@H](CN)[C@H]1O` [compound 8, muraymycin C1], the “Mur15-catalyzed hydroxylation (substrate conversion)” value (Mur15 [2]) is reported as “remained unchanged”, the “effect of conversion of 3 to 8 on anti-M. smegmatis activity” value (M. smegmatis) is reported as “minimal effect” and the “effect of conversion of 3 to 8 on E. coli activity” value (E. coli) is reported as “minimal effect”.
For `CO[C@H]1[C@H](O[C@H]([C@H]2O[C@@H](n3ccc(=O)[nH]c3=O)[C@H](O)[C@@H]2O)[C@H](NCCCNC(=O)[C@@H](NC(=O)[C@@H](NC(=O)N[C@H](C(=O)O)C(C)C)[C@@H]2CCN=C(N)N2)[C@@H](OC(=O)CCCCC(C)C)C(C)C)C(=O)O)O[C@H](CN)[C@H]1O` [muraymycin B6], the “Mur15-catalyzed hydroxylation (substrate conversion)” value (Mur15 [2]) was “mass consistent with a mono-hydroxylated product”.
With `CO[C@H]1[C@H](O[C@H]([C@H]2O[C@@H](n3ccc(=O)[nH]c3=O)[C@H](O)[C@@H]2O)[C@H](NCCCNC(=O)[C@@H](NC(=O)[C@@H](NC(=O)N[C@H](C(=O)O)C(C)C)[C@@H]2CCN=C(N)N2)[C@@H](OC(=O)CCCCCCC(C)C)C(C)C)C(=O)O)O[C@H](CN)[C@H]1O` [muraymycin B2] the Km (Mur15 [3]) was 930 µM, the kcat (Mur15 [3]) was 0.108 ± 0.0083 s⁻¹ and the “drop in catalytic efficiency when compared with 3” value (Mur15 [3]; with respect to muraymycin B2, saturating αKG) was ~ 2 -fold. The “Mur15-catalyzed hydroxylation (substrate conversion)” value (Mur15 [2]) was “mass consistent with a mono-hydroxylated product”.
In the case of α-MAPI [compound 9], the “conversion by AnpI” value (AnpI) is reported as “Neither, however, were converted to a product”.
In the case of `CO[C@H]1[C@H](O[C@H]([C@H]2O[C@@H](n3ccc(=O)[nH]c3=O)[C@H](O)[C@@H]2O)[C@H](NCCCNC(=O)[C@H](CC(C)C)NC(=O)[C@@H](NC(=O)N[C@H](C(=O)O)C(C)C)[C@@H]2CCN=C(N)N2)C(=O)O)O[C@H](CN)[C@H]1O` [compound 3, muraymycin D1], the Km (Mur15 [3]) is reported as 600 ± 100 µM, the kcat (Mur15 [3]) is reported as 0.167 ± 0.017 s⁻¹ and the “total turnover number (TTN)” value (Mur15 [3]; with native substrate (3) or unnatural substrate (muraymycin B), estimated) is reported as ≥ 800. The “Mur15-catalyzed hydroxylation (substrate conversion)” value (Mur15 [2]) was “a new peak with a mass corresponding to mono-hydroxylated 3”.
For `CO[C@H]1[C@H](O[C@H]([C@H]2O[C@@H](n3ccc(=O)[nH]c3=O)[C@H](O)[C@@H]2O)[C@H](NCCCNC(=O)[C@@H](NC(=O)[C@@H](NC(=O)N[C@H](C(=O)O)C(C)C)[C@@H]2CCN=C(N)N2)[C@@H](OC(=O)CCCCCCCCCCCCN(O)C(=N)N)C(C)C)C(=O)O)O[C@H](CN)[C@H]1O` [muraymycin A1], the “Mur15-catalyzed hydroxylation (substrate conversion)” value (Mur15 [2]) was “mass consistent with a mono-hydroxylated product”.
For `CC(C)C[C@H](NC(=O)CCC(=O)O)C(=O)O` [N-succinyl-L-Leu], the “conversion by SadA to hydroxylated product” value (SadA) is listed as “hydroxylated product with (2S,3R)-stereochemical configuration”.
In the case of `N[C@@H](CS)C(=O)O` [L-Cys], the “A domain activation by AnpF orthologs” value (AnpF orthologs) is reported as “slight preference”.
In the case of `N[C@@H](Cc1c[nH]c2ccccc12)C(=O)O` [L-Trp], the “A domain activation by AnpF orthologs” value (AnpF orthologs) is reported as “no activity”.
In the case of L-[^14C]Phe, the “covalent modification of AnpE orthologs” value (AnpE orthologs [4]) is reported as “covalent modification of the AnpE orthologs was detected”.
With `CSCC[C@H](N)C(=O)O` [L-Met] the “A domain activation by AnpE orthologs” value (AnpE orthologs [5]) was “highest activity” and the “A domain activation by AnpF orthologs” value (AnpF orthologs) was “slight preference”.
With `N=C(N)NCCC[C@H](N)C(=O)O` [L-Arg] the “Mur15-catalyzed hydroxylation of free amino acid” value (Mur15 [2]) was “no peaks corresponding to a hydroxylated product were detected”, the “A domain specificity of SlAnpD(AT)” value (SlAnpD(AT)) was “high specificity” and the “conversion by AnpI” value (AnpI) was 1 was not detected. For the same compound, the “hydroxylation by VioC” value (VioC) was “shown to hydroxylate free L-Arg” and the “hydroxylation by Mur16” value (Mur16) was “did not hydroxylate L-Arg”.
For `CC(C)[C@H](N)C(=O)O` [L-Val], the “A domain activation of amino acid by Mur27” value (Mur27) was “relatively low activity yet with modest specificity”, the “A domain activation by AnpE orthologs” value (AnpE orthologs [5]) was “very low activity” and the “A domain activation by AnpF orthologs” value (AnpF orthologs) was “slight preference”.
In the case of `N=C(N)NCCC[C@H](NC(=O)NC(Cc1ccccc1)C(=O)O)C(=O)O` (stereo partly drawn) [compound 11, L-Phe-(C=O)-L-Arg], the “conversion by AnpI” value (AnpI) is reported as “No product was observed”.
In the case of `CC[C@H](C)[C@H](N)C(=O)O` [L-Ile], the “A domain activation by AnpE orthologs” value (AnpE orthologs [5]) is reported as “very low activity” and the “A domain activation by AnpF orthologs” value (AnpF orthologs) is reported as “slight preference”.
In the case of L-[^14C]Leu, the “self-loading of Mur21” value (Mur21 [6]) is reported as “not observed”.
With `CC(C)C[C@H](N)C(=O)O` [L-Leu] the “Mur15-catalyzed hydroxylation of free amino acid” value (Mur15 [2]) was “no peaks corresponding to a hydroxylated product were detected”, the “A domain activation of amino acid by Mur21” value (Mur21 [1]) was “preferential activity” and the “A domain activation by AnpE orthologs” value (AnpE orthologs [5]) was “highest activity”. The “A domain activation by AnpF orthologs” value (AnpF orthologs) was “slight preference”.
With L-[^14C]Arg the “loading of Mur12 T domain” value (Mur12) was “A faint band corresponding to the molecular weight of Mur12 was detected” and the “covalent modification of holo-SlAnpD(AT)” value (holo-SlAnpD(AT)) was “covalently modified”.
